Laboratory results from ChEMBL document CHEMBL1125814, “Folic acid analogues lacking the 2-carbon are substrates for folylpolyglutamate synthetase and inhibit cell growth” (J Med Chem, 1991).

Experiments:
[1] = Relative maximal velocity (Vmax) as folylpolyglutamate synthetase substrate of the compound.; format: ADME
[2] = test system: L1210; test: Compound was tested for inhibition of L1210 cell growth.; format: functional, cell-based; conditions: Mus musculus
Summary of the method: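 Exponentially growing L1210 mouse leukemia cells seeded at (2.0–2.5) × 10^4/mL in RPMI-1640 with 10% dialyzed fetal bovine serum. Compound added in phosphate-buffered saline. Incubated 72 h at 37 °C, 5% CO2, humidified. Cells counted with a Coulter counter. IC50 taken from 1 or 2 experiments.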

[3] = Ratio of relative Vmax to that of Km values.; format: ADME

SMILES | Relative Vmax [1] | IC50 [2] | Ratio [3]
Nc1nc(N)c2nc(CNc3ccc(C(=O)N[C@@H](CCC(=O)O)C(=O)O)cc3)cnc2n1 [AMINOPTERIN] | 1.59 |  | 10.1
Nc1nc2ncc(CNc3ccc(C(=O)N[C@@H](CCC(=O)O)C(=O)O)cc3)nc2c(=O)[nH]1 [FOLIC ACID] | 1 |  | 1
CN(Cc1cnc2nc(N)nc(N)c2n1)c1ccc(C(=O)N[C@@H](CCC(=O)O)C(=O)O)cc1 [METHOTREXATE] | 0.99 |  | 0.9

Next, values leading:

Relative Vmax [1] | IC50 [2] | Ratio [3] | SMILES
1.06 | 217 µM | 0.7 | N#Cc1nc(CNc2ccc(C(=O)NC(CCC(=O)O)C(=O)O)cc2)cnc1N (stereo not given)
0.99 | 5.5 µM | 1.52 | NC(=O)c1nc(CNc2ccc(C(=O)NC(CCC(=O)O)C(=O)O)cc2)cnc1N (stereo not given)
1.84 | 85 µM | 2.6 | NC(=O)c1nc(CN(C=O)c2ccc(C(=O)NC(CCC(=O)O)C(=O)O)cc2)cnc1N (stereo not given)
